The campaign covered roughly 360,000 compounds. About 1,500 (0.42%) were called active. The sample holds actives, similar compounds and a random draw of the others, so the mix is not that of the screen. Unmarked numbers belong to inactive results.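 Rule for the calls: active = inhibition above a per-plate cutoff of the control wells' mean inhibition plus 3 SD (cut at about 5.5% in these data); inactive = the rest.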

The test system of this assay is methionyl-tRNA synthetase (Trypanosoma brucei brucei). Description: inhibition of trypanosome methionyl-tRNA synthetase – biochemical, luminescence, primary screen (AID 624268).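 Note: 0% = DMSO wells median and 100% = median of wells with control inhibitor compound.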 As to conditions: purified T. brucei MetRS, ATP depletion, Kinase-Glo luminescence; at 11.9 µM; hits give high values. The method in brief: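 Material: T. brucei methionyl-tRNA synthetase, purified; reagent: substrates ATP, L-methionine and bulk Escherichia coli tRNA; dosing: 11.9 µM single point; timing: 15 min plus 2 h at 25 °C; detection: luminescence of leftover ATP; evaluation: % inhibition; control set: DMSO-only wells as low control; replicates: singlicate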
In general terms: In Kinase-Glo more light means more ATP remaining.
Consider `O=S(=O)(c1ccccc1)c1nc(-c2ccccc2)oc1NCCCN1CCOCC1`, for which the inhibition was 0.27%.
Take `CCOc1ccccc1C1CC(c2ccc(Cl)cc2)Nc2nc(N)nn21` (stereo unspecified): the inhibition is 0.5%.
For `COC(=O)CCSc1cc([N+](=O)[O-])cc2c1c(C1OCCS1)nn2-c1ccccc1` (stereo unspecified), the inhibition was -0.2%.
The value for `CCCCCn1nnnc1C1c2ccccc2C(=O)N1Cc1ccco1` (stereo unspecified) was -0.27%; that for `COc1ccc(CCNC(=O)COC(=O)C2CCCCC2)cc1` was 0.41%; that for `Cc1c(CN2CCC(CO)(CCOc3ccccc3)CC2)[nH]c2ccc(Cl)cc12` was 8.27% (active).
Regarding `O=C(N[C@H]1CC[C@H](CC(=O)N2CCCCC2)O[C@@H]1CO)c1cccc(F)c1`, the inhibition was -0.31%.
As for `O=C1COc2ccc(C(=O)COC(=O)C3CC(O)CN3S(=O)(=O)c3ccc(Cl)cc3)cc2N1` (stereo unspecified), the inhibition was 0.64%.
As for `CCCNC(=O)C1(C)CCN(C(=O)c2ccc(F)cc2Cl)C1` (stereo unspecified), the inhibition is -0.42%.
As to `O=C(Cn1c2[n+](c3ccc(C(F)(F)F)cc31)CCCCC2)Nc1c(F)cccc1F`, the inhibition is 17.2% (active).
As to `CCOc1ccc(C(=O)Nc2cc(Cl)ccc2-n2cncn2)cc1OC`, the inhibition was -0.61%.
For the compound `CN(C)CCNC(=O)c1ccc(-c2cn3c(-c4ccc(Oc5ccccc5)cc4)cnc3cn2)cc1`, the inhibition was 0.12%.
With `OC(c1cc(Cl)cc(Cl)c1)c1ncc(-c2ccccc2C(F)(F)F)[nH]1` (stereo unspecified), the inhibition was 58% (active).
As for `Cc1ccc2[nH]c(=O)c(CN3CCCCC3)c(-c3ccccc3)c2c1`, the inhibition was 2.15%.
In the case of `CSCC[C@H](NC(=O)NCc1cccs1)C(=O)O`, the inhibition is 2.05%.
`CCc1ccc(S(=O)(=O)NCC(O)COc2ccc(OC)cc2)cc1` (stereo unspecified): the inhibition was -0.05%.
The value for `CCc1cccc(CC)c1NC(=O)COc1ccccc1C(=O)c1cc(C#N)c(=O)n(C2CCCCC2)c1` was 0.13%; that for `COC(=O)[C@H](CCSC)NC(=O)Nc1ccc(OC)cc1` was -0.05%; that for `CCN(CC)C(=O)C(=O)c1cn(CC(=O)NCc2ccc3c(c2)OCO3)c2ccccc12` was 60.8% (active).
On to `CCCCCCCC[n+]1cccc(C(=O)N2c3c(nc(N)[nH]c3=O)NC(C)C2C)c1` (stereo unspecified), for which the inhibition was 14.2% (active).
As to `Cc1ccc(-c2cc(=O)[nH]c(NCc3ccccc3)n2)cc1`, the inhibition was 0.58%.
Take `Cc1cc(Nc2cccc(F)c2)n2ncnc2n1`: the inhibition was 0.76%.
As to `Cc1cc(/C=N/n2cnnc2)c(C)n1-c1ccc2ncccc2c1`, the inhibition is 0.03%.
With `O=C(Cn1c(-c2cscn2)nc2ccccc21)Nc1ccc(Cl)cc1`, the inhibition was 4.33%.
On to `Cc1ccc(-c2csc(C(C#N)=C(O)CN3CCN(C(=O)c4ccco4)CC3)n2)cc1`, for which the inhibition was -0.54%.
For the compound `CC(C)CNC(=O)C1CCCN(S(=O)(=O)c2ccc(-n3cnnn3)cc2)C1` (stereo unspecified), the inhibition was -0.29%.
In the case of `CC1(C(=O)NS(=O)(=O)c2cccc(F)c2)CCN1C(=O)c1cccc2ccccc12` (stereo unspecified), the inhibition is -0.25%.
Next, `OCC1(CCc2ccccc2)CCN(Cc2ccc3nsnc3c2)CC1`: 0.28%; `CCOC(=O)c1ccc2[nH]c(C)c(CN3CCN(C)CC3)c(=O)c2c1`: -0.39%; `Cc1ccc(NC(=O)C(C)c2cccc(C(=O)c3ccccc3)c2)cc1` (stereo unspecified): 67.8% (active).
Regarding `COc1cccc(C(CC(=O)NCCN2CCOCC2)NS(=O)(=O)c2ccc(C)cc2)c1OC` (stereo unspecified), the inhibition is -0.3%.
Turning to `CCCNS(=O)(=O)c1ccc2c(c1)CCCN2C(C)=O`, the inhibition is -0.19%.
In the case of `CC(C)NC(=O)c1ccc(Sc2ccccc2)c([N+](=O)[O-])c1`, the inhibition was -1.54%.
Regarding `O=C(ON=C1CCN(S(=O)(=O)c2ccccc2)CC1)c1ccc(Cl)cc1`, the inhibition is -0.24%.
With `CCCCCn1nnnc1-c1nc2cc3ccccc3cc2[nH]c1=O`, the inhibition is 34.6% (active).
`O=C(O)C1CCN(c2ccc([N+](=O)[O-])cc2[N+](=O)[O-])CC1`: the inhibition was 0.21%.
Consider `CCC(C)[C@H](NC(=O)N1c2ccccc2NC(=O)[C@@H]1C(C)C)C(=O)N[C@@H](Cc1ccccc1)C(=O)O` (stereo partly specified), for which the inhibition is -1.81%.
Next, `CCc1ccc(N(CC(=O)Nc2sc3c(c2C(=O)OC)CCCC3)S(C)(=O)=O)cc1`: 0.46%; `COCc1nnc(NC(=O)CS(=O)(=O)Cc2ccccc2)s1`: 0.23%; `Cc1ccc(CNC(=O)CSc2nnc3c(n2)[nH]c2ccc(F)cc23)cc1`: 15.6% (active).
As to `Cc1oc(CC(C)C)c(CN2CCCC2)c1C(=O)O`, the inhibition was -0.29%.
`Cc1ccc(S(=O)(=O)c2c[nH]c3ccc(Cl)cc3c2=O)cc1`: the inhibition was 40.4% (active).
For the compound `C=CCNC(=S)N/N=C/c1ccc(C)s1`, the inhibition is -0.64%.
Turning to `Cc1ccc2[nH]cc(CCCN3C(=O)c4ccccc4C3=O)c2c1`, the inhibition is -0.1%.
Take `NCCCCCC(=O)N/N=C/c1ccc2nccnc2c1`: the inhibition was -0.25%.
Next, `N#CCc1c[nH]c2ccc([N+](=O)[O-])cc12`: -0.24%.

The inhibition is the relative decrease from the control value, in per cent.

These data come from PubChem BioAssay AID624268 (The Scripps Research Institute Molecular Screening Center, 2012).
